Measured values from ChEMBL document CHEMBL1126765, “Analogues of capsaicin with agonist activity as novel analgesic agents; structure-activity studies. 1. The aromatic "A-region"” (J Med Chem, 1993).

Experiments:
Rattus norvegicus = species on record: Rattus norvegicus; test: In vitro effective concentration for [Ca2+] uptake and accumulation of [Ca2+] in neonatal rat cultured spinal sensory neurons; type: functional
How it was run: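 Newborn rat DRG neurones dissociated with collagenase then 2.5 mg/mL trypsin at 37 °C, plated with 1 μg/mL NGF, 10^-4 M cytosine arabinoside for 48 h; used at 3-7 days. Cells washed in Ca-free HEPES BSS pH 7.4, then given compound plus 10 μCi/mL 45Ca2+ with 1% DMSO for 10 min at room temperature. SDS-extracted, scintillation counted. Sigmoidal fit; ≥6 replicates, ≥2 experiments; mean ± SEM.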

[1] = Acid dissociation constant was determined; type: ADME
Cavia porcellus = species on record: Cavia porcellus; test: In vitro contraction in guinea pig ileum equivalent to 50% capsaicin response; type: functional
How it was run: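 Male Dunkin-Hartley guinea pig ileum segments in Tyrode's solution at 37 °C, gassed 95% O2/5% CO2, isometric recording, 1 h equilibration under 0.5 g tension. […] doses given at 1 h intervals with frequent washes. Contraction amplitude expressed as % of maximal capsaicin response; EC50 = concentration giving 50% of that response; mean ± SEM from at least four tissues.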

Mus musculus = test: In vivo analgesic activity, mouse tail flick latency in antinociceptive assay; type: functional
How it was run: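 Female CD-1 mice, about 20 g, fasted overnight. Drug or vehicle given s.c. into the back of the neck, 10 per group. Tail flick latency to a focused light beam measured 1 h later at 3.5 cm from the tip, 30 s cutoff. % analgesia = (drug − vehicle latency)/(30 s − vehicle latency); ED50 = dose giving 50% analgesia. Mann-Whitney U or Dunnett's test.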

Structure (SMILES) | EC50 (Rattus norvegicus) | pKa [1] | EC50 (Cavia porcellus) | ED50 (Mus musculus)
CCCCCCCCNC(=O)Cc1cccc(OC)c1 | > 100 µM |  |  | 
CCCCCCCCC(=O)NCc1cc(O)cc(OC)c1 | > 100 µM |  |  | 
CCCCCCCCC(=O)NCc1ccc2c(c1)OCO2 | > 100 µM |  |  | 
CCCCCCCCC(=O)NCc1cc(=O)c(O)co1 | > 100 µM |  |  | 
CCCCCCCCNC(=O)Cc1cc(OC)c(O)c(OC)c1 | > 100 µM |  |  | 
CCCCCCCCNC(=O)Cc1ccc(O)cc1 | 6.5 µM | 10.2 | 2.75 µM | > 50 µmol/kg
COc1cc(CNC(=O)CCCC/C=C/C(C)C)ccc1O [CAPSAICIN] | 0.3 µM |  | 0.26 µM | 15 µmol/kg
CCCCCCCCC(=O)NCc1ccc(O)c(O)c1O | 7.64 µM |  |  | 
CCCCCCCCC(=O)NCc1ccc(OC)c(OC)c1 | 6.41 µM |  | 1.15 µM | > 50 µmol/kg
CCCCCCCCC(=O)NCc1ccc2[nH]ccc2c1 | > 100 µM |  |  | 
CCCCCCCCNC(=O)Cc1ccc(O)c(C)c1 | > 100 µM | 10.6 |  | 
CCCCCCCCNC(=O)Cc1ccc(OC)c(O)c1 | 1.82 µM |  |  | 
CCCCCCCCC(=O)NCc1ccc(O)c(OC)c1 [NONIVAMIDE] | 0.55 µM |  | 0.4 µM | 5 µmol/kg
CCCCCCCCC(=O)NCc1cc(OC)c(OC)c(OC)c1 | > 100 µM |  |  | 
CCCCCCCCC(=O)NCc1cccc(O)c1 | > 100 µM |  |  | 
CCCCCCCCNC(=O)Cc1ccc2ncccc2c1 | > 100 µM |  |  | 
CCCCCCCCNC(=O)Cc1ccc(O)c(NC(C)=O)c1 | > 100 µM | 9.7 |  | 
CCCCCCCCC(=O)NCc1cccc(OC)c1 | > 100 µM |  |  | 
CCCCCCCCC(=O)NCc1ccc(O)c(O)c1 | 0.63 µM |  | 0.22 µM | 20 µmol/kg
CCCCCCCCNC(=O)Cc1ccc(O)c(N)c1 | > 100 µM | 10 |  | 
CCCCCCCCC(=O)NCc1ccc(S)c(OC)c1 | > 100 µM |  |  | 

Structure (SMILES) | EC50 (Rattus norvegicus) | pKa [1] | EC50 (Cavia porcellus) | ED50 (Mus musculus)
CCCCCCCCNC(=O)Cc1ccc2c(c1)OCO2 | > 100 µM |  |  | 
CCCCCCCCC(=O)NCc1ccc(N)c(OC)c1 | > 10 µM |  |  | 
CCCCCCCCNC(=O)Cc1ccc(O)c([N+](=O)[O-])c1 | 1.04 µM | 7.7 | 2.78 µM | > 50 µmol/kg
CCCCCCCCC(=O)NCc1ccc(OC)cc1 | > 100 µM |  | 22.2 µM | > 50 µmol/kg
CCCCCCCCC(=O)NCc1ccc(C(=O)O)cc1 | > 100 µM |  |  | 
CCCCCCCCC(=O)NCc1cc[n+]([O-])cc1 | > 100 µM |  |  | 
CCCCCCCCNC(=O)Cc1ccc(O)c(Cl)c1 | 0.26 µM | 9 | 0.68 µM | > 50 µmol/kg
CCCCCCCCC(=O)NCc1ccncc1 | 28 µM |  |  | 
CCCCCCCCNC(=O)Cc1ccc(O)c(OC)c1 | 0.3 µM | 9.9 | 0.33 µM | 9.2 µmol/kg
CCCCCCCCNC(=O)Cc1ccc(O)c(OCC)c1 | 4.34 µM | 10.4 | 4.96 µM | > 50 µmol/kg
CCCCCCCCNC(=O)Cc1ccc(O)c(OC)c1OC | > 100 µM |  |  | 
CCCCCCCCNC(=O)Cc1ccc(O)c(O)c1 | 0.41 µM | 9.2 | 0.33 µM | 50 µmol/kg
CCCCCCCCC(=O)NCc1ccccc1OC | > 100 µM |  |  | 
CCCCCCCCC(=O)NCc1ccc(O)cc1OC | > 100 µM |  |  | 
CCCCCCCCC(=O)NCc1ccccc1 [NONANOIC ACID BENZYLAMIDE] | > 100 µM |  |  | 
CCCCCCCCC(=O)NCc1ccc([N+](=O)[O-])c(OC)c1 | 7.91 µM |  |  | 
CCCCCCCCC(=O)NCc1cc(OC)c(O)cc1OC | > 100 µM |  |  | 
CCCCCCCCNC(=O)Cc1ccc(OC)c(C)c1 | > 100 µM |  |  | 
CCCCCCCCC(=O)NCc1ccnc(OC)c1 | 31.5 µM |  |  | 
CCCCCCCCC(=O)NCc1cccnc1 | > 100 µM |  |  | 
CCCCCCCCNC(=O)Cc1ccc(O)c2c1OCCO2 | > 100 µM |  |  | 
